Test results from paper PMC5651361 (Alzheimer's & Dementia : Translational Research & Clinical …, 2016).
“And” between values parts separate entries of the source, which are not always exact repeats. Identical values can stand only once. Like-named read-outs stand apart in the source and are kept apart here.

Key:
[1] = Plasma and brain exposure after 5-month repeated oral; assay type: in vivo, mouse; conditions: for Brain/plasma AUC(0–24 h) ratio / AUC(0–24 h) / Cmax/Cmin ratio / Cmin / Cmax: 5 months; for 0.002%/0.00067% AUC(0–24 h) ratio: 5 months in diet
Outline: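 Male WT mice received the test compound in diet (0.00067% or 0.002%) for 5 months. Blood was taken from the mandibular vein of awake mice into lithium heparin and centrifuged at 1500–2000g for 10 min at 4°C; plasma was stored at −80°C. Pons/cerebellum was dissected. Samples spanned 24 h; analytes were acetonitrile-precipitated and measured by LC-MS/MS.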

[2] = system: THY-Tau22 mice; experiment: Shape and spatial object recognition test; assay type: in vivo, mouse; conditions: for recognition index, shape episodic memory: Fig. 2A; for recognition index, shape episodic memory / recognition index, spatial episodic memory: means ± SEM; for recognition index, spatial episodic memory: Fig. 2B
Outline: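 Individually housed male THY-Tau22 and WT littermates (enriched environment, reverse light/dark cycle) received diet dosing from age 2 months for 4 or 6 months. Object recognition used a 59 × 59 × 30 cm PVC open field (black walls, white floor) with an overhead camera. Washout groups were tested for shape at 10 d and spatial memory at 17 d after cessation. Recognition index is reported as mean ± SEM.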

[3] = system: tau protein; assay type: in vivo, mouse; conditions: for change in tau phosphorylation at Ser199/202-Thr205 (AT8 signal): 6 months in diet, not significant
Outline: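 Cortex or hippocampus from THY-Tau22 mice given diet dosing for 6 months was homogenized in RIPA buffer (pH 7.5) with protease inhibitors, 1 μM okadaic acid and 100 mM NaF, then centrifuged at 16,000g for 10 min at 4°C. Protein (5 or 20 μg) was run on 4–12% Bis-Tris gels, transferred to PVDF and blocked in 5% milk. Primary antibodies were applied overnight at 4°C. Values are relative, n = 7–9/group.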

[4] = system: Ser9-GSK3β; experiment: Western blot of Ser9-GSK3β in hippocampus; assay type: in vivo, mouse; conditions: 2-week treatment, 0.002% and 0.02% in drinking water, THY-Tau22 mice
[5] = system: AT8 (pSer199/202-Thr205) tau; experiment: AT8 immunostaining, quantitative image analysis; assay type: in vivo, mouse; conditions: 6 months, cortex
Outline: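 Male THY-Tau22 mice received the test compound in diet (0.0002%, 0.002% or 0.02%) for 6 months from age 2 months. Hemibrains were immersion-postfixed 7 days at 4°C in 4% formaldehyde, and 20 μm serial sagittal cryostat sections were cut. AT8 immunostaining was quantified by virtual-slide scanning image analysis as mean positive cell bodies count. Dunnett tests were run on log-transformed data, n = 9 mice/group.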

[6] = system: neurofibrillary tangles; experiment: Neurofibrillary tangles, Gallyas silver staining; assay type: in vivo, mouse; conditions: 6 months
[7] = system: MIP-1α; experiment: Hippocampal mRNA expression, quantitative real-time RT-PCR; assay type: in vivo, mouse; conditions: 6 months, hippocampus
[8] = system: GFAP; experiment: as above; assay type: in vivo, mouse; conditions: 6 months in diet, hippocampus, THY-Tau22
[9] = system: cystatin F; experiment: as above; assay type: in vivo, mouse; conditions: 6 months in diet, hippocampus, THY-Tau22
[10] = system: APPxPS1 transgenic mice; experiment: Object recognition test in APPxPS1 transgenic mice; assay type: in vivo, mouse; conditions: data not shown
[11] = system: rats; conditions: object recognition test, acute treatment; cited from earlier work
[12] = system: mice; conditions: object recognition test, acute treatment; cited from earlier work
[13] = system: histamine H3-receptor (H3R); conditions: compared with ABT-239; cited from earlier work
[14] = system: tau; conditions: 2-week treatment, ventral horn spinal motoneurons and hippocampal CA3 mossy fibers, tau × amyloid precursor protein mice; cited from earlier work
[15] = system: pSer9-GSK3β; conditions: cortex of CD1 mice; cited from earlier work
[16] = system: pSer9-GSK3β; conditions: Tg2576 (APP) AD-transgenic mice; cited from earlier work

Compound: CN1CCCC1CCNS(=O)(=O)c1ccc2c(c1)CN(CC1CCCCC1)CC2 (centres unmarked) [SAR110894]
- Brain/plasma AUC(0–24 h) ratio ([1]; 0.00067% in diet): 3.5
- AUC(0–24 h) ([1]; 0.00067% in diet, brain): 110 ng·h/g
- AUC(0–24 h) ([1]; 0.00067% in diet, plasma): 31 ng·h/mL
- Cmax/Cmin ratio ([1]; 0.00067% in diet, plasma): 1.4
- Cmin ([1]; 0.00067% in diet, plasma): 1.26 ng/mL and 4.83 nM
- Cmax/Cmin ratio ([1]; 0.00067% in diet, pons/cerebellum): 1.5
- Brain/plasma AUC(0–24 h) ratio ([1]; 0.002% in diet): 3.5
- AUC(0–24 h) ([1]; 0.002% in diet, brain): 390 ng·h/g
- AUC(0–24 h) ([1]; 0.002% in diet, plasma): 110 ng·h/mL
- Cmax ([1]; 0.002% in diet, plasma): 24.8 nM
- Cmax/Cmin ratio ([1]; 0.002% in diet, plasma): 2.7
- Cmin ([1]; 0.002% in diet, plasma): 2.44 ng/mL and 9.35 nM
- Cmax ([1]; 0.002% in diet, plasma, male WT mice): 6.48 ng/mL
- Cmax/Cmin ratio ([1]; 0.002% in diet, pons/cerebellum): 2.1
- 0.002%/0.00067% AUC(0–24 h) ratio ([1]; plasma): 3.5
- 0.002%/0.00067% AUC(0–24 h) ratio ([1]; pons/cerebellum): 3.5
- deficit in shape episodic memory ([2]; 0.00067% in diet, 4 months, THY-Tau22 mice, confirmatory study, Fig. 2C): no effect
- deficit in spatial episodic memory ([2]; 0.00067% in diet, 4 months, THY-Tau22 mice, confirmatory study, Fig. 2D): reduced the deficit
- recognition index, shape episodic memory ([2]; 0.002% in diet, THY-Tau22 mice, P = .0010): 64 ± 2%
- recognition index, spatial episodic memory ([2]; 0.002% in diet, THY-Tau22 mice, P = .0153): 58 ± 3%
- procognitive effect on shape episodic memory after treatment washout ([2]; 0.002% in diet, after 1 week of washout, Fig. 2C): still persisted
- procognitive effect on spatial episodic memory after treatment washout ([2]; 0.002% in diet, after 2 weeks of washout, Fig. 2D): still persisted
- recognition index, shape episodic memory ([2]; 0.02% in diet, THY-Tau22 mice, P = .0104): 61 ± 3%
- recognition index, spatial episodic memory ([2]; 0.02% in diet, THY-Tau22 mice, P = .0002): 60 ± 2%
- cognitive deficits in THY-Tau22 mice ([2]; administered during 4 or 6 months starting at the age of 2 months): prevented cognitive deficits
- change in tau phosphorylation at pSer214 ([3]; 0.002% in diet, 6 months, cortex, P = .0052): −35%
- change in tau phosphorylation at pSer422 ([3]; 0.002% in diet, 6 months, cortex, no effect, P = .3019): −20%
- change in tau phosphorylation at pThr181 (AT270 signal) ([3]; 0.002% in diet, 6 months, cortex, no effect, P = .4830): −16%
- change in AD2 signal ([3]; 0.002% in diet, 6 months, cortex, second independent Western blot evaluation, P = .0191, Fig. 4F): −37%
- change in AD2 signal ([3]; 0.002% in diet, 6 months, cortex, trend, P = .2766, Fig. 4B): −57%
- change in total tau (Tau5 signal) ([3]; 0.002% in diet, 6 months, cortex, unchanged, P = .0950): −17%
- change in tau phosphorylation at residues 396/404 (AD2 signal) ([3]; 0.002% in diet, 6 months, hippocampus, THY-Tau22, P = .0291): −37%
- tau hyperphosphorylation (AD2 or AT8) ([3]; 2-week treatment, 0.002% and 0.02% in drinking water, hippocampus, 5- to 6-month-old THY-Tau22 mice): no effect
- change in tau phosphorylation at Ser199/202-Thr205 (AT8 signal) ([3]; cortex, P = .8054, Fig. 4E): −29%
- change in tau phosphorylation at Ser199/202-Thr205 (AT8 signal) ([3]; hippocampus, P = .5560, Fig. 4D): −22%
- tau hyperphosphorylation (AD2 or AT8 epitopes) ([3]; acute administration 3 and 10 mg/kg orally, cingulate cortex, 3-month-old THY-Tau22 mice, data not shown): no effect
- level of Ser9-GSK3β (inactive form of GSK3β) [4]: no effect
- decrease in number of AT8-positive neuronal cell bodies ([5]; 0.002% in diet, THY-Tau22, P = .0010): 47%
- intensity of AT8 immunostaining within neuronal cell bodies and fibers ([5]; 0.002% in diet, data not shown): marked decrease
- decrease in number of AT8-positive neuronal cell bodies ([5]; 0.02% in diet, THY-Tau22, P = .0250): 32%
- change in number of NFTs ([6]; 0.002% in diet, cortex, P = .0001): −48%
- change in number of NFTs ([6]; 0.002% in diet, hippocampus, P < .0001): −25%
- change in number of NFTs ([6]; 0.02% in diet, amygdala, P = .0065): −31%
- change in number of NFTs ([6]; 0.02% in diet, cortex, P = .0019): −41%
- change in number of NFTs ([6]; 0.02% in diet, hippocampus, P = .0006): −22%
- change in expression of MIP-1α ([7]; 0.0002% in diet, THY-Tau22, P = .0087): −35%
- change in expression of MIP-1α ([7]; 0.002% in diet, THY-Tau22, P = .0184): −36%
- expression of GFAP [8]: no effect
- expression of cystatin F [9]: no effect
- memory deficits in APPxPS1 transgenic mice [10]: decreased memory deficits
- scopolamine-induced memory deficits [11]: prevented the occurrence
- memory deficits induced by infusion of Aβ(25–35) [12]: decreased the memory deficits
- affinity and selectivity for H3R [13]: higher affinity and selectivity than ABT-239

Compound: C[C@@H]1CCCN1CCc1cc2cc(-c3ccc(C#N)cc3)ccc2o1 [ABT-239]
- tau hyperphosphorylation (AT8 site) [14]: decreases tau hyperphosphorylation
- levels of pSer9-GSK3β (inactive form of GSK3β) [15]: increased the levels
- reduction in hippocampal pSer9-GSK3β levels [16]: reversed the reduction
